Test results from ChEMBL document CHEMBL1287754, “28-nor-oleanane-type triterpene saponins from Camellia japonica and their inhibitory activity on LPS-induced NO production in macrophage RAW264.7 cells” (Bioorg Med Chem Lett, 2010).

Tests used:
RAW264.7 [1] = assay: Antiinflammatory activity in mouse RAW264.7 cells assessed as inhibition of LPS-induced nitric oxide production after 24 hrs by Griess reaction; format: functional, cell-based; details: RAW264.7, 24 h
Method in brief: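 LPS-stimulated RAW264.7 macrophages; nitrite, the stable NO metabolite, quantified by Griess reaction in harvested culture medium. IC50 is the molar concentration giving 50% inhibition of NO production relative to vehicle control.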

RAW264.7 [2] = assay: Cytotoxicity against LPS-stimulated mouse RAW264.7 cells assessed as cell viability at 50 uM after 24 hrs by MTT assay; format: cell-based; details: raw264.7, 24 h
RAW264.7 [3] = assay: Cytotoxicity against mouse RAW264.7 cells assessed as cell viability at 50 uM after 24 hrs by MTT assay; format: cell-based; details: raw264.7, 24 h

| Structure (SMILES) | IC50 (RAW264.7 [1]) [µM] | Activity (RAW264.7 [2]) | Activity (RAW264.7 [3]) |
| --- | --- | --- | --- |
| CC1CCN=C(N)S1 (centres undefined) | 0.022 | – | – |
| COC(=O)[C@H]1O[C@@H](O[C@H]2CC[C@@]3(C)C(CC[C@]4(C)[C@@H]3CC=C3[C@@H]5CC(C)(C)CC[C@]5(O)C(=O)C[C@]34C)C2(C)C)[C@H](O[C@H]2O[C@@H](CO)[C@@H](O)[C@@H](O)[C@@H]2O)[C@@H](O[C@@H]2O[C@H](CO)[C@H](O)[C@H](O)[C@H]2O[C@@H]2OC[C@@H](O)[C@H](O)[C@H]2O)[C@@H]1O (some centres undefined) [CAMELLIOSIDE G] | 5.16 | Non-toxic | Non-toxic |
| CC(=O)O[C@H]1[C@@H](O)[C@H](O)[C@@H](O[C@H]2[C@H](O[C@H]3CC[C@@]4(C)C(CC[C@]5(C)[C@@H]4CC=C4[C@@H]6CC(C)(C)CC[C@]6(O)C(=O)C[C@]45C)C3(C)C)O[C@H](C(=O)O)[C@@H](O)[C@@H]2O[C@@H]2O[C@H](CO)[C@H](O)[C@H](O)[C@H]2O[C@@H]2O[C@H](CO)[C@@H](O)[C@H](O)[C@H]2O)O[C@H]1CO (some centres undefined) [CAMELLIOSIDE] | 4.96 | Non-toxic | Non-toxic |
| CC(=O)O[C@H]1[C@@H](O)[C@H](O)[C@@H](O[C@H]2[C@H](O[C@H]3CC[C@@]4(C)C(CC[C@]5(C)[C@@H]4CC=C4[C@@H]6CC(C)(C)CC[C@]6(O)C(=O)C[C@]45C)C3(C)C)O[C@H](C(=O)O)[C@@H](O)[C@@H]2O[C@@H]2O[C@H](CO)[C@H](O)[C@H](O)[C@H]2O[C@@H]2OC[C@@H](O)[C@H](O)[C@H]2O)O[C@H]1CO (some centres undefined) [CAMELLIOSIDE F] | 11.5 | Non-toxic | Non-toxic |
| COC(=O)[C@H]1O[C@@H](O[C@H]2CC[C@@]3(C)C(CC[C@]4(C)[C@@H]3CC=C3C5=C(CCC(C)(C)C5)C(=O)C[C@]34C)C2(C)C)[C@H](O[C@H]2O[C@@H](CO)[C@@H](O)[C@@H](O)[C@@H]2O)[C@@H](O[C@@H]2O[C@H](CO)[C@H](O)[C@H](O)[C@H]2O[C@@H]2OC[C@@H](O)[C@H](O)[C@H]2O)[C@@H]1O (some centres undefined) [CAMELLIOSIDE H] | 15.9 | Non-toxic | Non-toxic |
| CC1(C)CC[C@]2(O)C(=O)C[C@]3(C)C(=CC[C@@H]4[C@@]5(C)CC[C@H](O[C@@H]6O[C@H](C(=O)O)[C@@H](O)[C@H](O[C@@H]7O[C@H](CO)[C@H](O)[C@H](O)[C@H]7O[C@@H]7O[C@H](CO)[C@@H](O)[C@H](O)[C@H]7O)[C@H]6O[C@H]6O[C@@H](CO)[C@@H](O)[C@@H](O)[C@@H]6O)C(C)(C)C5CC[C@]43C)[C@@H]2C1 (some centres undefined) [CAMELLIOSIDE A] | 9.59 | Non-toxic | Non-toxic |
| CC1(C)CC[C@]2(O)C(=O)C[C@]3(C)C(=CC[C@@H]4[C@@]5(C)CC[C@H](O[C@@H]6O[C@H](C(=O)O)[C@@H](O)[C@H](O[C@@H]7O[C@H](CO)[C@H](O)[C@H](O)[C@H]7O[C@@H]7OC[C@@H](O)[C@H](O)[C@H]7O)[C@H]6O[C@H]6O[C@@H](CO)[C@@H](O)[C@@H](O)[C@@H]6O)C(C)(C)C5CC[C@]43C)[C@@H]2C1 (some centres undefined) [CAMELLIOSIDE E] | 18.2 | Non-toxic | Non-toxic |
